Like-named read-outs stand apart in the source and are kept apart here.
Assays:
NF-κB p50 = target: T1, NF-κB p50 (Homo sapiens, UniProt P19838); test: Enzyme-based ELISA NF-κB p50 assay; assay type: biochemical
T1 sequence (P19838 1-433 limits assumed): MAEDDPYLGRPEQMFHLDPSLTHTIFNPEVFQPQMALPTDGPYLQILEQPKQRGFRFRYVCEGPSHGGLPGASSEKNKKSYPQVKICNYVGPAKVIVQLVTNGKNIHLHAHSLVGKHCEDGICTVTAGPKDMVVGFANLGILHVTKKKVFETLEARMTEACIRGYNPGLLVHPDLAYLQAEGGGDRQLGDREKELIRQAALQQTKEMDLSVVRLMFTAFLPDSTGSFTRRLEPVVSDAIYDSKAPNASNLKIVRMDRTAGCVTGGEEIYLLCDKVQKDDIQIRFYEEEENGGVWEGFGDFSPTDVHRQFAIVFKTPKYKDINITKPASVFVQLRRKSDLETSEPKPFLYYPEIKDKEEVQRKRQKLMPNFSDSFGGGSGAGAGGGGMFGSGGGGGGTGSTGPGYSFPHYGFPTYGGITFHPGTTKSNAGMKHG

9KB = 9KB in vitro test system; cited from earlier work
NF-κB p65 = NF-κB p65 (Homo sapiens, UniProt Q04206); test: Enzyme-based ELISA NF-κB p65 assay; assay type: biochemical
Sequence of NF-κB p65 (Q04206 whole entry, one chain of several): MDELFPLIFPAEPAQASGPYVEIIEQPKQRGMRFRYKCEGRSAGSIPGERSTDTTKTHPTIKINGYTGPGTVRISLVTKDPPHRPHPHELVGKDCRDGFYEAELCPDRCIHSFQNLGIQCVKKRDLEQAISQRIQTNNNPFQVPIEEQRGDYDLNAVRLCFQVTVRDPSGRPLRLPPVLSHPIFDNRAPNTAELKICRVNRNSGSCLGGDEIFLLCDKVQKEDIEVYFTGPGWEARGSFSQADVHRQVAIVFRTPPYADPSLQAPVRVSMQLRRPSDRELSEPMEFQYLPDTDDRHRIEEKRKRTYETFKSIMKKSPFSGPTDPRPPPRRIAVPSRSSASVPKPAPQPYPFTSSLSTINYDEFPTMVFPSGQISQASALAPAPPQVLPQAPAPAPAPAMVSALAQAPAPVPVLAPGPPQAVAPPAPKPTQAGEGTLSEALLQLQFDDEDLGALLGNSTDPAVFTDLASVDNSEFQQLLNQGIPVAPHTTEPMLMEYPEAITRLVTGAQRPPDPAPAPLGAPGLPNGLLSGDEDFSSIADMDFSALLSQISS

[1] = test system: HT-29 human colon cancer cells; test: Cytotoxicity assay against HT-29 cells; assay type: cell-based; settings: for cytotoxicity ED50: HT-29 cells, three days incubation, SRB; for IC50: Homo sapiens, HT-29, 72 h, read-out: cytotoxicity ED50
Outline: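 Trypsinized HT-29 cells seeded in 96-well plates with test compound in DMSO; DMSO-only wells as negative control, paclitaxel as positive control. Incubated 3 days at 37 °C, 5% CO2. Cells fixed, held 30 min at room temperature, water-washed, air-dried overnight, then stained with sulforhodamine B. Dye released in tris-base buffer, absorbance read at 515 nm. Cytotoxicity calculated against negative control, reported as ED50 (μM).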

9PS = 9PS in vitro test system; cited from earlier work
P388 leukemia cells = settings: cited from earlier work

| Molecule | cytotoxicity ED50 [1] | IC50 (NF-κB p50) | IC50 (NF-κB p65) | also measured |
| --- | --- | --- | --- | --- |
| 3-hydroxy-4,3′,5′-trimethoxy-trans-stilbene [Compound 9] | 8.7 µM |  |  | IC50 (NF-κB p50; read-out: NF-κB p50 inhibition IC50, HeLa nuclear extract, ELISA): > 10 µM; cytotoxicity ED50 (9KB): 0.01 µg/mL; IC50 (NF-κB p65; read-out: NF-κB p65 inhibition IC50, HeLa nuclear extract, ELISA): > 10 µM; cytotoxicity ED50 (9PS): 0.1 µg/mL |
| C=C(C)[C@H]1Cc2c(oc3c(CC=C(C)C)c(O)c(CC=C(C)C)c(O)c3c2=O)-c2c(O)cc(O)c(O)c21 [Compound 1, (5R)-5,6-dihydro-1,3,4,8,10-pentahydroxy-5-isopropenyl-9,11-bis(3-methyl-2-butenyl)-7H-benzo[c]xanthen-7-one] |  | 2 µM | > 10 µM |  |
| C=C(C)c1cc2c(=O)c3c(O)c(CC=C(C)C)c(O)cc3oc2c2c1C(=O)C(O)=C(CC=C(C)C)C2=O [Compound 3, 4,8,10-trihydroxy-5-isopropenyl-2,9-bis(3-methyl-2-butenyl)-7-benzo[c]xanthen-2,4,7-trione] | >10 µM |  |  |  |
| CC(C)=CCc1c(O)c(CC=C(C)C)c2oc3c(c(=O)c2c1O)C(C=C(C)C)Oc1cc(O)c(O)cc1-3 (stereo not shown) [Compound 4, 2,3,8,10-tetrahydroxy-6-(2-methylpropenyl)-9,11-bis(3-methyl-2-butenyl)-6H[1]benzopyrano[4,3-b]benzopyran-7-one] |  | > 10 µM | > 10 µM |  |
| CC1(C)C=Cc2cc3c(cc2O1)Oc1cc(O)ccc1C(O)=C3 [Compound 5, 2,2-dimethyl-2H-benzo{6,7-oxepino[3,2-g]}chromene-7,10-diol] |  | > 10 µM | > 10 µM | IC50 [1]: 10.7 µM |
| C=C(C)[C@H]1Cc2c(oc3cc(O)c(CC=C(C)C)c(O)c3c2=O)C2=C1C(=O)C(O)=C(CC=C(C)C)C2=O [Compound 6, artonin O] |  | > 10 µM | > 10 µM |  |
| C=C(C)[C@H]1Cc2c(oc3c4c(cc(O)c3c2=O)OC(C)(C)C=C4)-c2c(O)cc(O)c(O)c21 [Compound 7, artobiloxanthone] | >10 µM | 3.7 µM | 2.3 µM |  |
| CC1(C)C=Cc2c(cc(O)c3c(=O)c4c(oc23)-c2c(O)cc(O)c3c2C(C4)C(C)(C)O3)O1 (stereo not shown) [Compound 8, cycloartobiloxanthone] |  | > 10 µM | > 10 µM |  |
| CC(C)=CCc1c(-c2cc(O)c(O)cc2O)oc2c3c(cc(O)c2c1=O)OC(C)(C)C=C3 [artonin E] |  |  |  | cytotoxicity ED50 (P388 leukemia cells): 0.06 µg/mL |
| COc1cc(O)c2c(=O)c3cc4c5c(c(O)cc(O)c5c3oc2c1)OC4(C)C [artonin K] |  |  |  | IC50 [1]: > 10 µM |

— paper PMC2878397 (Journal of natural products, 2010)
